In ChEMBL document CHEMBL4680371, “Design and Structure-Activity Relationship of a Potent Furin Inhibitor Derived from Influenza Hemagglutinin” (ACS Med Chem Lett, 2021) one finds Ki data, which are given here for 29 molecules.

Where a SMILES comes first, the peptide text is derived from it. Bridges are numbered along the chain shown (N, C = ends). [ ]: non-standard residue; d: D form. Abu = CC[C@H](N)C(=O)O; Aib = CC(C)(N)C(=O)O

Sequence of Furin (P09958 whole entry): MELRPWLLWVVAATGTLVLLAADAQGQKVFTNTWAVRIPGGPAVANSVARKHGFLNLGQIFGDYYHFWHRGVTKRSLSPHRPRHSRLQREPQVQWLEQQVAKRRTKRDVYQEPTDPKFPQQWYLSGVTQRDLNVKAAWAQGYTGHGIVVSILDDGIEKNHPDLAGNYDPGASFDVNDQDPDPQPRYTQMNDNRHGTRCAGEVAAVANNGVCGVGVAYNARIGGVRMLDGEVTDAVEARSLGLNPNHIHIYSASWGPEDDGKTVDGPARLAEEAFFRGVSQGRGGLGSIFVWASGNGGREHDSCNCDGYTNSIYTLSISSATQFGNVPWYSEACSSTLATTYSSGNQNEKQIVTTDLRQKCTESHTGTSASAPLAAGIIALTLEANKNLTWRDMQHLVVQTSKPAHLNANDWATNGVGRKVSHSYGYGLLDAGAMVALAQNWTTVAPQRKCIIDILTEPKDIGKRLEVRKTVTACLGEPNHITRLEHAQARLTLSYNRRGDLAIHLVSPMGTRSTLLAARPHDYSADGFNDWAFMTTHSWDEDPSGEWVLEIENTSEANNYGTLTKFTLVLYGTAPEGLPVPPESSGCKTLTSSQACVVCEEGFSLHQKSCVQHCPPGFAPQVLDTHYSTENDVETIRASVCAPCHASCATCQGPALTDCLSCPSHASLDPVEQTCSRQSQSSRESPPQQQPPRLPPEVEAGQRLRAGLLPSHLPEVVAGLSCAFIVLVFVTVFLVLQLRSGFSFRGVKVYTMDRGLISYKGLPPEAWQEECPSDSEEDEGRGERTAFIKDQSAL

The target in the assay is Furin (Homo sapiens, UniProt P09958). The assay is described as follows: Inhibition of recombinant soluble human furin using pyroGlu-Arg-Thr-Lys-Arg-methyl-coumaryl-7-amide as substrate measured after 1 hr. A digest of the protocol:
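Soluble human recombinant furin was tested in a competitive kinetic assay. Ki is reported as the mean ± SD of at least two independent experiments.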
As to `CSCC[C@H](NC(C)=O)C(=O)N[C@@H](C)C(=O)N[C@@H](CCCNC(=N)N)C(=O)N[C@@H](CCCNC(=N)N)C(=O)N[C@@H](CCCNC(=N)N)C(=O)N[C@@H](CCCCN)C(=O)N[C@@H](CCCCN)C(=O)N[C@@H](CCCNC(=N)N)C(=O)N[C@H](C(N)=O)[C@@H](C)O`, the Ki worked out at 12 nM.
With `CC(=O)NCC(=O)N[C@@H](C)C(=O)N[C@@H](CCCNC(=N)N)C(=O)N[C@@H](CCCNC(=N)N)C(=O)N[C@@H](CCCNC(=N)N)C(=O)N[C@@H](CCCCN)C(=O)N[C@@H](CCCCN)C(=O)N[C@@H](CCCNC(=N)N)C(=O)N[C@H](C(N)=O)[C@@H](C)O`, the inhibition constant (Ki) was found to be 11 nM.
As for `CC[C@H](C)[C@H](NC(=O)[C@H](CCCNC(=N)N)NC(=O)[C@H](C)NC(=O)CNC(C)=O)C(=O)N[C@@H](CCCNC(=N)N)C(=O)N[C@@H](CCCCN)C(=O)N[C@@H](CCCCN)C(=O)N[C@@H](CCCNC(=N)N)C(=O)N[C@H](C(N)=O)[C@@H](C)O` (Ac-GARIRKKRT-NH2), the figure is 9 nM; as for `CC(=O)N[C@@H](CCCNC(=N)N)C(=O)N[C@@H](C)C(=O)N[C@@H](CCC(=O)O)C(=O)N[C@@H](CCCNC(=N)N)C(=O)N[C@@H](CCCNC(=N)N)C(=O)N[C@@H](CCCCN)C(=O)N[C@@H](CCCCN)C(=O)N[C@@H](CCCNC(=N)N)C(=O)N[C@H](C(N)=O)[C@@H](C)O`, 140 nM.
As for `CC(=O)N[C@@H](CCCNC(=N)N)C(=O)N[C@@H](C)C(=O)N[C@@H](CCCNC(=N)N)C(=O)N[C@@H](CC(=O)O)C(=O)N[C@@H](CCCNC(=N)N)C(=O)N[C@@H](CCCCN)C(=O)N[C@@H](CCCCN)C(=O)N[C@@H](CCCNC(=N)N)C(=O)N[C@H](C(N)=O)[C@@H](C)O`, the figure is 130 nM; as for `CC(=O)N[C@@H](CCCNC(=N)N)C(=O)N[C@@H](Cc1c[nH]cn1)C(=O)N[C@@H](CCCNC(=N)N)C(=O)N[C@@H](CCCNC(=N)N)C(=O)N[C@@H](CCCNC(=N)N)C(=O)N[C@@H](CCCCN)C(=O)N[C@@H](CCCCN)C(=O)N[C@@H](CCCNC(=N)N)C(=O)N[C@H](C(N)=O)[C@@H](C)O`, 21 nM.
As for `CC(=O)N[C@@H](CCCNC(=N)N)C(=O)N[C@@H](C)C(=O)N[C@@H](Cc1c[nH]c2ccccc12)C(=O)N[C@@H](CCCNC(=N)N)C(=O)N[C@@H](CCCNC(=N)N)C(=O)N[C@@H](CCCCN)C(=O)N[C@@H](CCCCN)C(=O)N[C@@H](CCCNC(=N)N)C(=O)N[C@H](C(N)=O)[C@@H](C)O`, the figure is 97 nM.
With `CC[C@H](C)[C@H](NC(=O)[C@H](C)NC(=O)[C@H](CCCNC(=N)N)NC(C)=O)C(=O)N[C@@H](CCCNC(=N)N)C(=O)N[C@@H](CCCNC(=N)N)C(=O)N[C@@H](CCCCN)C(=O)N[C@@H](CCCCN)C(=O)N[C@@H](CCCNC(=N)N)C(=O)N[C@H](C(N)=O)[C@@H](C)O`, the inhibition constant Ki was 26 nM.
As for `CC(=O)N[C@@H](CCCNC(=N)N)C(=O)N[C@@H](C)C(=O)N[C@@H](CCCNC(=N)N)C(=O)N[C@@H](C)C(=O)N[C@@H](CCCNC(=N)N)C(=O)N[C@@H](CCCCN)C(=O)N[C@@H](CCCCN)C(=O)N[C@@H](CCCNC(=N)N)C(=O)N[C@H](C(N)=O)[C@@H](C)O`, the figure is 11 nM; as for `CC[C@H](C)[C@H](NC(=O)[C@H](CCCNC(=N)N)NC(C)=O)C(=O)N[C@@H](CCCNC(=N)N)C(=O)N[C@@H](CCCNC(=N)N)C(=O)N[C@@H](CCCNC(=N)N)C(=O)N[C@@H](CCCCN)C(=O)N[C@@H](CCCCN)C(=O)N[C@@H](CCCNC(=N)N)C(=O)N[C@H](C(N)=O)[C@@H](C)O`, 20 nM; as for `CC[C@H](C)[C@H](NC(=O)[C@H](CCCNC(=N)N)NC(=O)[C@H](C)NC(=O)C(C)(C)NC(C)=O)C(=O)N[C@@H](CCCNC(=N)N)C(=O)N[C@@H](CCCCN)C(=O)N[C@@H](CCCCN)C(=O)N[C@@H](CCCNC(=N)N)C(=O)N[C@H](C(N)=O)[C@@H](C)O` (Ac-[Aib]ARIRKKRT-NH2), 13 nM.
As for `CC(=O)N[C@@H](CCCNC(=N)N)C(=O)N[C@@H](C)C(=O)N[C@@H](CCCNC(=N)N)C(=O)NC1(C(=O)N[C@@H](CCCNC(=N)N)C(=O)N[C@@H](CCCCN)C(=O)N[C@@H](CCCCN)C(=O)N[C@@H](CCCNC(=N)N)C(=O)N[C@H](C(N)=O)[C@@H](C)O)CCCC1`, the figure is 50 nM.
As for `CC(=O)N[C@@H](CCCNC(=N)N)C(=O)N[C@H](C(=O)N[C@@H](CCCNC(=N)N)C(=O)N[C@@H](CCCNC(=N)N)C(=O)N[C@@H](CCCNC(=N)N)C(=O)N[C@@H](CCCCN)C(=O)N[C@@H](CCCCN)C(=O)N[C@@H](CCCNC(=N)N)C(=O)N[C@H](C(N)=O)[C@@H](C)O)C(C)C`, the figure is 16 nM; as for `CC(=O)N[C@@H](CCCNC(=N)N)C(=O)N[C@@H](CC(C)C)C(=O)N[C@@H](CCCNC(=N)N)C(=O)N[C@@H](CCCNC(=N)N)C(=O)N[C@@H](CCCNC(=N)N)C(=O)N[C@@H](CCCCN)C(=O)N[C@@H](CCCCN)C(=O)N[C@@H](CCCNC(=N)N)C(=O)N[C@H](C(N)=O)[C@@H](C)O`, 23 nM; as for `CC(=O)N[C@@H](CCCNC(=N)N)C(=O)N[C@@H](C)C(=O)N[C@@H](CCCNC(=N)N)C(=O)N[C@H]1CCCCNC(=O)[C@H](CCCNC(=N)N)NC(=O)[C@H](CCCCN)NC(=O)[C@H](CCCCN)NC(=O)[C@H](CCCNC(=N)N)NC(=O)[C@H]([C@@H](C)O)NC1=O` (Ac-RARKTRKKR; lactam 4-C), 2500 nM.
Turning to `CC(=O)N[C@@H](CCCNC(=N)N)C(=O)N[C@@H](Cc1ccc(O)cc1)C(=O)N[C@@H](CCCNC(=N)N)C(=O)N[C@@H](CCCNC(=N)N)C(=O)N[C@@H](CCCNC(=N)N)C(=O)N[C@@H](CCCCN)C(=O)N[C@@H](CCCCN)C(=O)N[C@@H](CCCNC(=N)N)C(=O)N[C@H](C(N)=O)[C@@H](C)O`, the Ki amounted to 24 nM.
Take `CC(=O)N[C@@H](CCCNC(=N)N)C(=O)N[C@@H](C)C(=O)N[C@@H](CCCNC(=N)N)C(=O)N[C@@H](Cc1c[nH]c2ccccc12)C(=O)N[C@@H](CCCNC(=N)N)C(=O)N[C@@H](CCCCN)C(=O)N[C@@H](CCCCN)C(=O)N[C@@H](CCCNC(=N)N)C(=O)N[C@H](C(N)=O)[C@@H](C)O`: the inhibition constant Ki stood at 47 nM.
As for `CC(=O)N[C@@H](CC(=O)O)C(=O)N[C@@H](C)C(=O)N[C@@H](CCCNC(=N)N)C(=O)N[C@@H](CCCNC(=N)N)C(=O)N[C@@H](CCCNC(=N)N)C(=O)N[C@@H](CCCCN)C(=O)N[C@@H](CCCCN)C(=O)N[C@@H](CCCNC(=N)N)C(=O)N[C@H](C(N)=O)[C@@H](C)O`, the figure is 20 nM.
As for `CC(=O)N[C@@H](CCC(=O)O)C(=O)N[C@@H](C)C(=O)N[C@@H](CCCNC(=N)N)C(=O)N[C@@H](CCCNC(=N)N)C(=O)N[C@@H](CCCNC(=N)N)C(=O)N[C@@H](CCCCN)C(=O)N[C@@H](CCCCN)C(=O)N[C@@H](CCCNC(=N)N)C(=O)N[C@H](C(N)=O)[C@@H](C)O`, the figure is 11 nM; as for `CC[C@H](NC(=O)[C@H](CCCNC(=N)N)NC(=O)[C@H](C)NC(=O)CNC(C)=O)C(=O)N[C@@H](CCCNC(=N)N)C(=O)N[C@@H](CCCCN)C(=O)N[C@@H](CCCCN)C(=O)N[C@@H](CCCNC(=N)N)C(=O)N[C@H](C(N)=O)[C@@H](C)O` (Ac-GAR[Abu]RKKRT-NH2), 10 nM; as for `CC(=O)N[C@@H](CCCNC(=N)N)C(=O)N[C@@H](Cc1c[nH]c2ccccc12)C(=O)N[C@@H](CCCNC(=N)N)C(=O)N[C@@H](CCCNC(=N)N)C(=O)N[C@@H](CCCNC(=N)N)C(=O)N[C@@H](CCCCN)C(=O)N[C@@H](CCCCN)C(=O)N[C@@H](CCCNC(=N)N)C(=O)N[C@H](C(N)=O)[C@@H](C)O`, 29 nM.
As for `CC(=O)N[C@@H](CCCNC(=N)N)C(=O)N[C@@H](C)C(=O)N[C@@H](CO)C(=O)N[C@@H](CCCNC(=N)N)C(=O)N[C@@H](CCCNC(=N)N)C(=O)N[C@@H](CCCCN)C(=O)N[C@@H](CCCCN)C(=O)N[C@@H](CCCNC(=N)N)C(=O)N[C@H](C(N)=O)[C@@H](C)O`, the figure is 29 nM; as for `CC(=O)N[C@@H](CCCNC(=N)N)C(=O)N[C@@H](C)C(=O)N[C@@H](CC(N)=O)C(=O)N[C@@H](CCCNC(=N)N)C(=O)N[C@@H](CCCNC(=N)N)C(=O)N[C@@H](CCCCN)C(=O)N[C@@H](CCCCN)C(=O)N[C@@H](CCCNC(=N)N)C(=O)N[C@H](C(N)=O)[C@@H](C)O`, 27 nM; as for `CC(=O)N[C@@H](CCCNC(=N)N)C(=O)N1CCC[C@H]1C(=O)N[C@@H](CCCNC(=N)N)C(=O)N[C@@H](CCCNC(=N)N)C(=O)N[C@@H](CCCNC(=N)N)C(=O)N[C@@H](CCCCN)C(=O)N[C@@H](CCCCN)C(=O)N[C@@H](CCCNC(=N)N)C(=O)N[C@H](C(N)=O)[C@@H](C)O`, 17 nM.
As to `CC(=O)N[C@H](C(=O)N[C@@H](C)C(=O)N[C@@H](CCCNC(=N)N)C(=O)N[C@@H](CCCNC(=N)N)C(=O)N[C@@H](CCCNC(=N)N)C(=O)N[C@@H](CCCCN)C(=O)N[C@@H](CCCCN)C(=O)N[C@@H](CCCNC(=N)N)C(=O)N[C@H](C(N)=O)[C@@H](C)O)[C@@H](C)O`, the Ki was 10 nM.
As to `CC(=O)N[C@@H](CCCNC(=N)N)C(=O)N[C@@H](C)C(=O)N[C@@H](CCCNC(=N)N)C(=O)N[C@@H](CC(C)C)C(=O)N[C@@H](CCCNC(=N)N)C(=O)N[C@@H](CCCCN)C(=O)N[C@@H](CCCCN)C(=O)N[C@@H](CCCNC(=N)N)C(=O)N[C@H](C(N)=O)[C@@H](C)O`, the Ki stood at 11 nM.
As for `CC(=O)N[C@@H](CCCNC(=N)N)C(=O)N[C@@H](C)C(=O)N[C@@H](CCCNC(=N)N)C(=O)N[C@@H](Cc1c[nH]cn1)C(=O)N[C@@H](CCCNC(=N)N)C(=O)N[C@@H](CCCCN)C(=O)N[C@@H](CCCCN)C(=O)N[C@@H](CCCNC(=N)N)C(=O)N[C@H](C(N)=O)[C@@H](C)O`, the figure is 22 nM; as for `CC(=O)N[C@@H](C)C(=O)N[C@H](C(=O)N[C@@H](CCCNC(=N)N)C(=O)N[C@@H](CCCNC(=N)N)C(=O)N[C@@H](CCCNC(=N)N)C(=O)N[C@@H](CCCCN)C(=O)N[C@@H](CCCCN)C(=O)N[C@@H](CCCNC(=N)N)C(=O)N[C@H](C(N)=O)[C@@H](C)O)C(C)C` (Ac-AVRRRKKRT-NH2), 10 nM.
As for `CC[C@H](C)[C@H](NC(=O)[C@H](CCCNC(=N)N)NC(=O)[C@H](C)NC(=O)[C@H](CCC(=O)O)NC(C)=O)C(=O)N[C@@H](CCCNC(=N)N)C(=O)N[C@@H](CCCCN)C(=O)N[C@@H](CCCCN)C(=O)N[C@@H](CCCNC(=N)N)C(=O)N[C@H](C(N)=O)[C@@H](C)O` (Ac-EARIRKKRT-NH2), the figure is 12 nM.

The Ki is a measure of affinity in units of concentration, obtained from inhibition or displacement.
